An excerpt weighted towards active compounds, which were near 3.2% of everything screened.
DAGLB inh = DAGLB lipase inhibitors, primary screen, biochemical, fluorescence, HTS | HEK293T DAGLB membrane lysate, EnzChek fluorogenic substrate | inhibition, % at 5.17 µM | Diacylglycerol lipase-beta (Homo sapiens), Q8NCG7 | 340,000 compounds, 0.059% hits | AID 504411, 2011; in the data active = inhibition above about 34%
rCAG binder = binders of r(CAG) RNA repeats, primary screen, biochemical, fluorescence; r(CAG) RNA repeat, TO-PRO-1 dye displacement fluorescence; inhibition, % at 3 µM; 370,000 compounds, 1.3% hits; AID 651821, 2012;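 active = inhibition above the plate cutoff, the mean of all test compounds on that plate plus 3 SD, cut at about 35% in these data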;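 also: higher means more dye released from RNA so lower well fluorescence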
HTRA1 inh = HTRA1 serine protease inhibitors, primary screen, biochemical, fluorescence polarization, HTS. recombinant HTRA1, FP-rhodamine activity-based probe. inhibition, % at 5.96 µM. 340,000 compounds, 0.5% hits; in the data active = inhibition above about 36%
Target sequence (Q92743 whole entry, looked up): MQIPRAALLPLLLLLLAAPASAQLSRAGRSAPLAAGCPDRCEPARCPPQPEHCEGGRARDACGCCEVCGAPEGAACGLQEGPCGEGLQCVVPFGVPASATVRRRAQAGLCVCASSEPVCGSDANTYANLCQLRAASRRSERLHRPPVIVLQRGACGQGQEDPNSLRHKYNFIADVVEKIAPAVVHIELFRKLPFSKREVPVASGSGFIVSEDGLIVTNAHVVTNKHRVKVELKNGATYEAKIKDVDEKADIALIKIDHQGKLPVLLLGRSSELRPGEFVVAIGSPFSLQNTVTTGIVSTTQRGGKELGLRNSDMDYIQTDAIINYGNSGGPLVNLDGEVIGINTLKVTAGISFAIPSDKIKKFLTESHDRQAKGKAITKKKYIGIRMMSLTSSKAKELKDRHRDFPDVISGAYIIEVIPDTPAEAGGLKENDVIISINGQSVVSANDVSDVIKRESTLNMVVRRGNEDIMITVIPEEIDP
PRMT1 inh = PRMT1 methyltransferase inhibitors, primary screen, biochemical, fluorescence polarization. recombinant PRMT1, activity-based probe fluorescence polarization. AID 652257, 2013. inhibition, % at 2.79 µM. 370,000 compounds, 1.3% hits;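 active = inhibition above about 21% made by adding two undisclosed values, limit read from the data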
mABHD4 FP = ABHD4 inhibitors, primary screen, biochemical, fluorescence polarization, mouse. purified mABHD4, FP-Rh probe fluorescence polarization. AID 720543, 2013. 370,000 compounds, 0.54% hits. (Lyso)-N-acylphosphatidylethanolamine lipase (Mus musculus), Q8VD66. inhibition, % at 8.92 µM;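 active = inhibition exceeding the mean over every tested compound plus 3 SD, cut at about 30% in these data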
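System: mouse ABHD4 enzyme, wild type / Medium: HEPES pH 7.0, NaCl, Pluronic buffer / Reagent: FP-Rh activity-based fluorescent probe / Control set: S159A mutant high control, sample median low control / Detection: fluorescence polarization with parallel and perpendicular emission, 525/598 nm / Schedule: 45 min + 60 min at 25 °C / Compound dosing: 8.92 µM, single dose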
LEDGF integ inh = blockers of LEDGF/p75-dependent integrase strand transfer – biochemical, TR-FRET, high throughput, primary screen; 370,000 compounds, 0.64% hits; inhibition, % at 3.7 µM; TR-FRET IN-LEDGF/p75 DNA integration, Eu/Cy5; HIV-1 integrase (with human LEDGF/p75);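 active = inhibition above the screen-wide mean plus 3 SD, cut at about 13% in these data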;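 also: signal is the Cy5 over europium emission ratio at 671 and 618 nm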
rCAG bind conf = small molecules binding CAG repeat RNA – biochemical, fluorescence, confirmation; shares compounds with rCAG binder; r(CAG) RNA repeat, TO-PRO-1 dye displacement fluorescence; inhibition, % at 3 µM; 4,300 compounds, 70% hits;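 active = inhibition above a per-plate cutoff, the mean inhibition of sample wells plus 3 SD, cut at about 35% in these data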;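 also: loss of TO-PRO-1 fluorescence as compound displaces dye from 1x1 AA loop RNA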
DNA CAG counter = displacement of TO-PRO-1 from CAG DNA duplex, counter-screen for rCAG RNA repeat binder project, biochemical, fluorescence, TO-PRO-1 dye, d(CAG) DNA oligo; 4,300 compounds, 94% hits; d(CAG) DNA oligo TO-PRO-1 dye displacement; shares compounds with rCAG binder; AID 652068, 2013; inhibition, % at 3 µM;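 active = inhibition above its plate's cutoff, the mean test-well inhibition plus 3 SD, cut at about 4.8% in these data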;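 also: hits displace the dye from DNA and so lower well fluorescence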
DNA CAG DR = inhibitors of DNA CAG/GTC TO-PRO-1 complex, dose response, counter-screen for rCAG RNA repeat binder project, biochemical, fluorescence, TO-PRO-1 dye. shares compounds with rCAG binder. DNA CAG/GTC duplex TO-PRO-1 dye displacement fluorescence. IC50, µM. 250 compounds, 20% hits; in the data active = IC50 below about 10 µM
PRMT1 confirm = PRMT1 methyltransferase inhibitors, confirmation, biochemical, fluorescence polarization, triplicate; inhibition, % at 2.79 µM; shares compounds with PRMT1 inh; recombinant His-PRMT1, activity-based probe fluorescence polarization; 3,300 compounds, 42% hits; AID 687036, 2013;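 active = mean inhibition across replicates above the hit cutoff derived for the earlier primary screen, cut at about 22% in these data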
mABHD4 conf = ABHD4 inhibitors, retest, confirmation, biochemical, fluorescence polarization, mouse | shares compounds with mABHD4 FP | purified mABHD4, FP-Rh probe fluorescence polarization | inhibition, % at 8.92 µM | 1,800 compounds, 55% hits | AID 720658, 2013;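 active = mean inhibition across replicates above the hit cutoff set in the primary screen, cut at about 30% in these data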
Of the large screens only hits and unclear results are named; the others gave an inactive call (follow-up assays come after a bar, where shown).

COc1ccc(OC)c(C2=NO[C@@H]3C(=O)N(c4cc(Cl)ccc4OC)C(=O)[C@H]23)c1	none
CCOC(=O)c1[nH]c2c(c1C)C(=O)CC(c1ccco1)C2 (configuration not stated)	none
O=C(O)[C@H](Cc1ccccc1)NC(=O)N1CCC(Cc2ccccc2)CC1	none
CCCSC1=N/C(=C\c2ccc([N+](=O)[O-])o2)C(=O)S1	rCAG binder 40, PRMT1 inh 29, mABHD4 FP 38, LEDGF integ inh 35 | rCAG bind conf 47 | DNA CAG counter 20 | DNA CAG DR inactive | PRMT1 confirm inactive | mABHD4 conf inactive
O=C(COC(=O)c1cc(Br)ccc1O)Nc1ccc2c(c1)OCCO2	none
C=C1CCC2C(C)(C)CCC[C@]2(C)[C@H]1CC1=C(O)C(=O)C(CO)=CC1=O (some centres not stated)	rCAG binder 45.0, PRMT1 inh 79.8, mABHD4 FP 38.8 (no result: DAGLB inh, HTRA1 inh) | rCAG bind conf inactive | DNA CAG counter 7.3 | PRMT1 confirm 76.8 | mABHD4 conf 70.9
O=C1NN(c2ccccc2)C(=O)/C1=C\c1ccc(-c2cc([N+](=O)[O-])ccc2O)o1	rCAG binder 36, mABHD4 FP 34 | rCAG bind conf 44 | DNA CAG counter 19 | mABHD4 conf 44
COc1ccc(/C=N/NC(=O)c2nn(-c3ccc(Cl)cc3)c(=O)c3c(N)scc23)cc1	rCAG binder 42.2, PRMT1 inh 23.9, mABHD4 FP 29.7 | rCAG bind conf inactive | DNA CAG counter 17.9 | mABHD4 conf inactive
O=C(O)c1cc(-c2c[nH]c3ccccc23)nc2ccc3ccccc3c12	rCAG binder 52, mABHD4 FP 31 | rCAG bind conf 45 | DNA CAG counter 11 | mABHD4 conf inactive
CC1=NN(C(N)=S)C(=O)C1N=Nc1c(Br)cc(Br)cc1Br (configuration not stated)	rCAG binder 46.2, mABHD4 FP 30.1 | rCAG bind conf 42.6 | DNA CAG counter 12.5 | DNA CAG DR inactive | mABHD4 conf 57.0
NS(=O)(=O)c1ccc(-c2ccc(/C=C3\SC(=S)N(C4CCS(=O)(=O)C4)C3=O)o2)cc1 (configuration not stated)	rCAG binder 35, PRMT1 inh 42, mABHD4 FP 30 | rCAG bind conf inactive | DNA CAG counter 14 | PRMT1 confirm inactive | mABHD4 conf inactive
Cc1nn(-c2cccc(Cl)c2)c2c1C(c1ccncc1)C(C#N)=C(N)O2 (configuration not stated)	rCAG binder 36, mABHD4 FP 48 | rCAG bind conf inactive | DNA CAG counter 5.2 | mABHD4 conf 50
O=C(O)c1cc(N/N=C2/CC(c3ccccc3)Oc3ccccc32)ccc1Cl (configuration not stated)	rCAG binder 46, mABHD4 FP 32 | rCAG bind conf 62 | DNA CAG counter 22 | mABHD4 conf 72
O=C(/C=C/c1ccc(F)cc1)c1cc(Br)ccc1O	none
Cc1ccc(N=Cc2cc3c(cc2[N+](=O)[O-])OCO3)cc1[N+](=O)[O-]	rCAG binder 39, PRMT1 inh 25, mABHD4 FP 42, LEDGF integ inh 15 (no result: DAGLB inh, HTRA1 inh) | rCAG bind conf inactive | DNA CAG counter 4.9 | mABHD4 conf 30
C[C@]12c3[nH]c4ccc(Cl)cc4c3CCN1C(=O)[C@@H](CC(=O)NCCc1ccccn1)C[C@@H]2C(=O)N1CCOCC1	none
C[C@@H](C(=O)NCCc1ccccc1F)N1C(=O)N2CCc3c([nH]c4ccccc34)[C@@]2(C)C1=O	none
CN(CC(=O)Nc1ccc(F)cc1)C(=O)COC(=O)C1=COCCO1	none
O=Nc1ccc(O)c2ncccc12	none
O=[N+]([O-])c1c(Nc2ccccc2O)cc(Cl)c2nonc12	rCAG binder 41.0, PRMT1 inh 59.6, mABHD4 FP 33.2 | rCAG bind conf inactive | DNA CAG counter 9.7 | PRMT1 confirm 52.7 | mABHD4 conf 49.1
CC(C)(C)c1ccc(C(=O)N/C(=C\c2cccc([N+](=O)[O-])c2)C(=O)Nc2cccc(C(=O)O)c2)cc1	rCAG binder 84, mABHD4 FP 33 | rCAG bind conf 75 | DNA CAG counter 44 | mABHD4 conf 31
O=C(O)c1ccc(N/N=C/c2cn(Cc3ccccc3F)c3ccccc23)cc1	rCAG binder 78, mABHD4 FP 46 | rCAG bind conf 81 | DNA CAG counter 45 | mABHD4 conf 69
CCOC(=O)c1c(/N=C/C2C(=O)CC(C)(C)CC2=O)sc2c1CCCC2	none
O=C(CN1C(=O)/C(=C2\SC(=S)N(CCS(=O)(=O)O)C2=O)c2ccccc21)Nc1cccc(Br)c1	rCAG binder 88, mABHD4 FP 67 | rCAG bind conf 89 | DNA CAG counter 65 | mABHD4 conf 83
CN(C)Cc1cn(-c2cccc(-c3noc4c3C(=O)N(CC(=O)N3CCOCC3)CC4)c2)nn1	none (no result: DAGLB inh, HTRA1 inh)
COc1ccc(Cl)cc1NC(=O)NCc1ccc2c(c1)OCO2	none
COC(=O)c1cc(NS(=O)(=O)c2ccc(N3CCOCC3)c(NC(C)=O)c2)cc(C(=O)OC)c1	none
CS(=O)(=O)c1ccc(C(=O)Nc2nc(-c3ccco3)c(-c3ccco3)s2)cc1	rCAG binder 88.4, PRMT1 inh 35.3, mABHD4 FP 39.7, LEDGF integ inh 89.0 | rCAG bind conf inactive | DNA CAG counter 16.4 | PRMT1 confirm 28.4 | mABHD4 conf inactive
Oc1[nH]c2ccc(Br)cc2c1N=NC(=S)Nc1ccc(F)cc1	none
Cn1c(N2CCN(C(c3ccccc3)c3ccccc3)CC2)nc2ccccc21	none

Bioassay records from PubChem BioAssay.
